Rows were chosen to be rich in hits. Some 2% of all compounds tested hit in one or more screens of this group.
VIM-2 inh: VIM-2 metallo-beta-lactamase inhibitors, primary screen, biochemical, epi-absorbance readout, Pseudomonas aeruginosa enzyme; purified VIM-2, nitrocefin hydrolysis, epi-absorbance fluorescence; inhibition, % at 5.6 µM; 0.89% of 290,000 active; AID 1527, 2009;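 active means inhibition above the mean of all tested compounds plus 3 SD, cutoff set per screening run, cut at about 7.5% in these data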;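 further: red hydrolysis product quenches plate fluorescence so inhibitors raise well fluorescence; 0% = enzyme with DMSO and 100% = DMSO without enzyme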
HKDC1 inh: HKDC1 hexokinase inhibitors, primary screen, biochemical, fluorescence, uHTS. recombinant HKDC1, G6PDH/diaphorase resazurin coupled fluorescence. inhibition, % at 20 µM. 0.16% of 340,000 active. AID 493160, 2011;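 active means inhibition above about 35% when tested at 20 µM, limit read from the data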;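 further: plate controls were DMSO wells with enzyme for no effect and DMSO wells lacking enzyme for full effect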
Target sequence (Q2TB90 whole entry, looked up): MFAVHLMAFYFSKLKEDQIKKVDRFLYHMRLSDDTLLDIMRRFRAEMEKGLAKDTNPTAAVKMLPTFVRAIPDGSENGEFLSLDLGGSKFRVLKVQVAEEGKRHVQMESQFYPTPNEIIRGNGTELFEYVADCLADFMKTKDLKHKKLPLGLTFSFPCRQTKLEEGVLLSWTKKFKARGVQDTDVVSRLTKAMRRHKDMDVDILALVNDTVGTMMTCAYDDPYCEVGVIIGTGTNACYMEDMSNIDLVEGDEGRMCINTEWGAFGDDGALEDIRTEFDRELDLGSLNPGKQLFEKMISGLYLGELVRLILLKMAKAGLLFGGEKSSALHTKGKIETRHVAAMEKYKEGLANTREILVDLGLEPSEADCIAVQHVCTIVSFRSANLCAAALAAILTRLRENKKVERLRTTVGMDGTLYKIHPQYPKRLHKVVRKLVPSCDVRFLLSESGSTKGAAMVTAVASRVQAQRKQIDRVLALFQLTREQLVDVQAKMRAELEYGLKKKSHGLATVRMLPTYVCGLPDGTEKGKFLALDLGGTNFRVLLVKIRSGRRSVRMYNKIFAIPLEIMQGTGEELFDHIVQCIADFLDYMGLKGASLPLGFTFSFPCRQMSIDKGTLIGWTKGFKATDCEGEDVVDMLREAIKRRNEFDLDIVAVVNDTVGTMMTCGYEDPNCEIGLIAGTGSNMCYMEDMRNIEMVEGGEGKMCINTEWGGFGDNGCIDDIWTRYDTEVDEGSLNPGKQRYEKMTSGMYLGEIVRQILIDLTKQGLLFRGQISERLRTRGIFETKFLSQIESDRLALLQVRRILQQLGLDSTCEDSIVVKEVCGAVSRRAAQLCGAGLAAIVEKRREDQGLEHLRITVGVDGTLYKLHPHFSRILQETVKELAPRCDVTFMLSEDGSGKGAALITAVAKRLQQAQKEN
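Test system: recombinant HKDC1 (HK5) hexokinase enzyme, produced in-house / Doses: 20 µM test compound, 1% DMSO / Timing: 90 min, room temperature / Detection: G6PDH/diaphorase-coupled fluorescence, 1 mM NADP, 100 µM resazurin, 525/613 nm / Control set: DMSO wells with and without enzyme mix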
IMP-1 inh: IMP-1 metallo-beta-lactamase inhibitors, primary screen, biochemical, epi-absorbance readout, Pseudomonas aeruginosa enzyme; metallo-beta-lactamase IMP-1 (Pseudomonas aeruginosa); purified IMP-1, nitrocefin hydrolysis, epi-absorbance fluorescence; inhibition, % at 5.6 µM; 0.45% of 290,000 active; AID 1556, 2009;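 active means inhibition above the mean plus 3 SD of all compounds in the same screening run, cut at about 4.5% in these data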;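 further: 0% = IMP-1 with DMSO and 100% = DMSO wells lacking enzyme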
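System: Purified IMP-1 | Read-out basis: Percent enzyme inhibition | Controls: IMP-1 with DMSO as 0%, enzyme-free DMSO as 100% | Replicates: One well per compound | Doses: 5.6 µM nominal single concentration | Detection: Epi-absorbance fluorescence, 480 nm excitation, 530 nm emission | Incubation: 25 °C, 15 min preincubation, 25 min reaction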
PvdQ inh: P. aeruginosa PvdQ acylase inhibitors, primary screen, biochemical, fluorescence, plate reader and imaging, single point. 0.063% of 340,000 active. PvdQ acylase [Pseudomonas aeruginosa LESB58]. purified PvdQ acylase. inhibition, % at 10 µM; in the data active means inhibition above about 30%, passing the limit was not always enough;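 further: 0% = vehicle neutral wells and 100% = reference inhibitor wells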
MIN6 prolif: inducers of MIN6 beta-cell proliferation, primary screen, ATP luminescence, uHTS; AID 2380, 2010; 0.29% of 330,000 active; MIN6 cells proliferation, ATPlite luminescence, 48 h; cells starved in 0.2% serum; 100% = growth in 10% serum; proliferation, % at 10 µM;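 active means compounds whose signal lies at least 3.5 SD above the mean of all wells on their plate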;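 further: 0% = DMSO-treated cells in low-serum medium and 100% = 10% serum control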
ATG4B inh: ATG4B protease inhibitors, primary screen, biochemical, fluorescence, uHTS; ATG4B cleavage of LC3-PLA2, NBD-HPC fluorescence, 1 h; inhibition, % at 8.33 µM; 0.51% of 340,000 active; AID 504462, 2011; in the data active means inhibition above about 40%
Active calls of the source: *; . = not tested or not shown.

SMILES	VIM-2 inh	HKDC1 inh	IMP-1 inh	PvdQ inh	MIN6 prolif	ATG4B inh
O=C(N[C@H](CO)Cc1ccccc1)c1ccco1	.	-3	.	-8	-4	3
Cc1ccc(NC(=O)C2=C(C(=O)O)CCCC2)cc1F	1	-3	7.9*	-8	-1	-5
Cc1ccc(N=Cc2c(C)[nH]n(-c3nc4ccccc4[nH]3)c2=O)cc1	-1	3	5.0*	6	-2	-4
Cc1cccnc1NC(=O)c1ccc(Cl)c(S(=O)(=O)N2CCCCC2)c1	.	2	.	-15	1	10
OCCOCCN1CCN(C2=Nc3ccccc3Sc3ccccc32)CC1	-4	-8	-3	10	0	6
CSc1nc(N(CCO)CCO)c2sc3nc(-c4ccco4)c4c(c3c2n1)CCC4	1	37*	12*	-14	.	0
Cc1ccc2[nH]c(C(=O)O)c(-c3ccccc3)c2c1	9.9*	1	3	-1	-2	-3
CCC(C)c1c(O)nc(SCC(=O)c2ccccc2)[nH]c1=O (stereo not drawn)	-1	-15	4.7*	-14	-1	9
Cc1ccnc(NC(=O)CCc2c(C)nc3ncnn3c2C)c1	-2	9	1	-4	-2	7
COc1ccc(N2CCc3c(C)nc4c(OC)cccc4c32)cc1	12*	-1	-2	25	-4	-2
COC(=O)c1cc(-c2ccc(OC)cc2)on1	-1	-3	-3	95*	-4	5
Cc1cccc(-c2nc(NCCCN3CCOCC3)c3ccccc3n2)c1	7.7*	2	-4	4	-4	0
C=CC1=CCN(S(=O)C(C)(C)C)[C@H]1CCO (stereo partly drawn)	.	-4	.	-5	.	4
COc1ccc(CCNC(=O)C2CCC(C(C)(C)C)CC2)cc1OC (stereo not drawn)	-3	4	-2	-16	-4	4
C=CCOC(=O)c1ccc(-n2cnc(C)n2)nc1	2	-6	-2	71*	-1	-8
CCCc1cc(=O)oc2cc(C)cc(OCC(=O)Nc3cccnc3)c12	12*	7	-5	-13	5	-5
Cc1c(NC(=O)c2cccnc2Cl)c(=O)n(-c2ccccc2)n1C	0	-6	7.0*	-1	0	4
O=C(NN1C(=O)C2C(c3ccccc3)C=CC(c3ccccc3)C2C1=O)c1cccc(Br)c1 (stereo not drawn)	3	-1	21*	1	-2	6
COc1cc(NCCCCCCCN)c2ncccc2c1	7.8*	12	2	1	-6	0
Cc1ccc(C2OC34CCCCCC3C(C#N)(C(=N)O4)C2(C#N)C#N)cc1 (stereo not drawn)	0	16	-1	2	9.0*	-5
CC1=C(C(=O)c2ccccc2)C(c2ccc(N3CCOCC3)cc2)NC(=O)N1 (stereo not drawn)	2	-8	-1	14	-3	-3
Cc1nc2ccccc2c2oc(C(=O)N3CCN(C(=O)c4ccco4)CC3)cc12	8.8*	-2	-3	2	1	-4
CN1C[C@@H]2[C@@H]3C(=O)N(Cc4ccccc4)C(=O)[C@@H]3[C@](Cc3ccccc3)(C1=O)N2C(=O)c1ccc(Cl)cc1	.	-1	.	-15	.	-3
CCCc1[nH]n(-c2ccc(F)cc2)c(=O)c1C=Nc1ccc(C)cc1	-2	4	-1	0	-1	-8
Cc1ccc(-c2nc(C(=O)NCCCN3CCOCC3)cc3c2[nH]c2ccccc23)cc1	1	2	-3	-12	-6	-31
SMILES	VIM-2 inh	HKDC1 inh	IMP-1 inh	PvdQ inh	MIN6 prolif	ATG4B inh
O=C(NC(=S)Nc1ccccc1Br)c1ccco1	-5	-4	-1	-8	-1	1
O=C(O)CC(C(=O)O)N1C(=O)/C(=C/c2ccc(-c3nc4ccccc4s3)o2)SC1=S (stereo not drawn)	-1	24	5.6*	6	2	68*
COc1ccc(CC(=O)Nc2nc(-c3ccncc3)cs2)cc1	-3	-4	6.7*	-5	0	-7
O=c1nc(/C=C/c2cccn2-c2ccc([N+](=O)[O-])cc2)cc(C(F)(F)F)[nH]1	-1	16	-3	-1	1	20
Cn1c(-c2ccc(Br)o2)nc2cc(Br)ccc21	8.0*	-7	-1	5	-5	-11
CC(C)(O)c1[nH]c2ccc(C(F)(F)F)cc2c1C(C)(C)O	-1	-1	1	0	-3	-4
Cn1cc(S(=O)(=O)N2CCNCC2)cc1C(N)=O	.	-5	.	-3	2	-4
Cc1ccnc2nc(C(=O)OCC(=O)Nc3ccc4c(c3)OC(F)(F)O4)nn12	1	-9	4.7*	-10	3	-5
CCc1nnc2c(NCCc3ccccc3)nc3ccccc3n12	8.5*	-30	-2	-14	-1	0
Cc1ccc2c(c1)c1ncnc(N3CCOCC3)c1n2C	7.7*	3	-4	-28	-1	-7
COC(=O)[C@@]1(Cc2ccccc2)[C@H]2C(=O)N(C)C(=O)[C@H]2[C@H]2CN=C(SC)N21	.	2	.	-9	.	-3
CCC(C)NC(=O)c1cc(Cl)c(NC(=O)C2=C(C)OCCS2)cc1OC (stereo not drawn)	1	-3	-1	5	-3	-1
C=CCOc1ccccc1/C=c1\sc2nc(=O)c(C)nn2c1=O	-2	7	9.2*	-4	3	3
O=C1/C(=C/c2ccncc2)SC(=S)N1Cc1ccccc1	1	25	6.2*	-4	-3	4
COc1ccc(-c2cc(C(=O)Nc3cc(C)ccc3O)no2)cc1	-3	-4	-1	1	-4	-4
O=C(c1ccco1)N1CCCC(c2nc3c(nnn3Cc3ccccc3)c(=O)[nH]2)C1 (stereo not drawn)	-3	0	-2	-15	-2	-5
COc1ccc(-c2nc(C(=O)NCCCN3CCOCC3)cc3c2[nH]c2ccccc23)cc1OC	12*	2	-2	-12	-5	-46
O=C1/C(=C\c2ccc(O)c(O)c2)SC(=S)N1Cc1ccccc1	-1	0	1	-3	-7	34
CCCc1cc(=O)[nH]c(SCC(=O)c2[nH]c(C)c(C(=O)OCC)c2C)n1	1	-3	0	12	0	-4
CCCOc1ccccc1/C=C1/C(=O)ON=C1C	8.2*	1	1	-15	1	-2
OCC[C@H]1C[C@H](O)[C@@H](O)[C@@]2(CCCO2)O1	.	-5	.	-17	-2	1
CC12CCC(C(=O)CC1=O)C2(C)C (stereo not drawn)	.	3	.	-17	.	16
O=C(CCCn1c(=O)c2cccn2c2cccnc21)NCc1cccc(Br)c1	4	-3	7.2*	-1	4	0
COc1ccc(NC(=O)c2ccco2)cc1NC(=O)c1ccco1	1	0	0	-3	0	0

Source: PubChem (several laboratories)
